For one molecule, inhibition in vivo results are on record in ChEMBL document CHEMBL5344432, “Identification of a Dual Autophagy and REV-ERB Inhibitor with in Vivo Anticancer Efficacy” (J Med Chem, 2024).

In this test the test system is A-375. The experiment in a line: Antitumor activity against human A-375 cells xenografted in NMRI-Foxn1nu mouse assessed as tumor growth inhibition at 30 mg/kg, ip administered as 3 days on and 2 days off schedule and measured after 15 days. The format is functional. The conditions noted are these: A-375, 360 h, time 15 day, read-out: TGI. The method in brief:
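Female NMRI-Foxn1nu mice with subcutaneous A375 flank tumors, grouped by matched tumor volume. Dosing: 30 mg/kg ip or saline, 3 days daily then 2 days off. Tumors measured by digital caliper until day 15. Excised tumors then sized as (W × D × L)/2 and weighed. n = 8; Mann–Whitney two-tailed test for the excised endpoints.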
(In general: Xenograft models place foreign cells or tissue in a host animal.)

Molecules are shown by their SMILES.

For the molecule `Fc1ccc(C2(NCc3ccc(F)c(CC4CCNCC4)c3)CCCC2)cc1`, the inhibition in vivo at 30 mg/kg came to 55%.
